Several values for one entry are separate records, joined by “and”; a condition that tells them apart may be missing. Equal values may be shown once.
Key:
[1] = biological target: Inositol 1,4,5-trisphosphate receptor (Homo sapiens, UniProt Q14571+Q14573+Q14643); assay: The compound was tested for inhibitory activity against Inositol 1,4,5-trisphosphate receptor in L15 cell line; type: cell-based
Procedure, shortened: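 Incubation was 30 min at 4 °C with EGTA. Bound and free ligand were separated by vacuum filtration through glass fiber filters and counted by scintillation. IC50 and Hill slope came from computer curve fitting. At least three experiments in duplicate, mean ± SEM.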

SH-SY5Y = assay: Steady-State [Ca2+] Release from Saponin-Permeabilized SH-SY5Y cell line.; type: functional, cell-based, Homo sapiens
RBL-1 = assay: Steady-State [Ca2+] Release from Saponin-Permeabilized RBL Cell Lines; type: functional, cell-based, Rattus norvegicus
[2] = Hill slope by computer-assisted curve fitting.
[3] = Hill slope by computer-assisted curve fitting
Lvec = assay: Steady-State [Ca2+] Release from Saponin-Permeabilized Lvec Cell Lines; type: functional, cell-based
Procedure, shortened: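 ⁴⁵Ca²⁺ release end point assay at 22 °C in saponin-permeabilized L15 cells (mouse L fibroblasts overexpressing type 1 InsP₃R about 8-fold) or Lvec vector-control cells. Stores were loaded with ⁴⁵Ca²⁺ in ATP-dependent fashion to steady state (about 15 min). Buffer was 120 mM KCl, 2 mM KH₂PO₄, 5 mM succinate, 20 mM Hepes, 2 mM ATP and 2.4 mM MgCl₂, at pH 7.2, with free Ca²⁺ set to 80–150 nM with EGTA. Retained ⁴⁵Ca²⁺ was counted by scintillation. 100% was the release by 10 µM Ins(1,4,5)P₃. EC50 and Hill slope came from curve fitting. At least four experiments in duplicate, mean ± SEM.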

L15 = assay: Steady-State [Ca2+] Release from Saponin-Permeabilized L15 Cell Lines

| SMILES | EC50 (SH-SY5Y) [nM] | EC50 (RBL-1) [nM] | EC50 (L15) [nM] | other results |
| --- | --- | --- | --- | --- |
| O=P(O)(O)OC1C(O)C(OP(=O)(O)O)C(OP(=O)(O)O)C(O)C1OP(=O)(O)O (stereo unspecified) | – | – | – | IC50 [1]: 172 nM |
| O=P(O)(O)O[C@@H]1[C@H](O)[C@H](O)[C@@H](OP(=O)(O)O)[C@H](OP(=O)(O)O)[C@H]1O (stereo in doubt) [INS(1,4,5)P3] | 171 | 4200 | – | – |
| O=P(O)(O)O[C@@H]1[C@H](O)[C@H](O)[C@@H](OP(=O)(O)O)[C@H](OP(=O)(O)O)[C@H]1O (stereo in doubt; 1) | – | – | – | Hill coefficient [2]: 1; Hill coefficient [3]: 0.96 and 1.17 |

Now from value to compound, other results behind:

| EC50 (SH-SY5Y) [nM] | EC50 (RBL-1) [nM] | EC50 (L15) [nM] | SMILES | other results |
| --- | --- | --- | --- | --- |
| 51.6 | 170 | 123 | O=P(O)(O)O[C@@H]1[C@H](O)[C@H](O)[C@@H](OP(=O)(O)O)[C@H](OP(=O)(O)O)[C@H]1O (stereo in doubt; 1) [INS(1,4,5)P3] | EC50 (Lvec): 247 nM |
| – | 4300 | 740 | O=P(O)(O)O[C@@H]1[C@H](O)[C@H](O)[C@@H](OP(=O)(O)O)[C@H](OP(=O)(O)O)[C@H]1O (stereo in doubt; 5) [INS(1,4,5)P3] | – |

From ChEMBL document CHEMBL1132647, “Synthesis, calcium mobilizing, and physicochemical properties of D-chiro-inositol 1,3,4,6-tetrakisphosphate, a novel and potent ligand at the D-myo-inositol 1,4,5-trisphosphate receptor” (J Med Chem, 1999)
